FN deposit inh – fibronectin deposition inhibition; AH1F fibroblasts, Alexa488-fibronectin deposition fluorescence, overnight; inhibition, % at 12.6 µM; actives 0.086% (n = 350,000);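 active = mean inhibition across replicates of 30% or more, regardless of how many single replicates reach that level; inconclusive = mean under 30% yet at least half of replicates reach 30%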;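 also: positive control wells lacked labelled fibronectin entirely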
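test system = AH1F fibroblasts assembling fluorescent fibronectin matrix | quantity = 10000 AH1F cells per well | buffer or medium = DMEM plus 2% serum, read in PBS | doses = single dose, pinned | incubation = 1 h cell attachment, overnight exposure to compound and label | detection = fluorescence at 485 nm excitation, 525 nm emission | read-out basis = inhibition from reduced deposited-fibronectin fluorescence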
FGF22 binding – shifts melting point of recombinant human FGF22; Q9HCT0; recombinant FGF22 thermal shift, SYPRO orange fluorescence; percent of sucrose octasulfate shift, DMSO zero; activity (Tm shift, normalised), % at 9.99 µM; actives 1.5% (n = 340,000);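 active = mean Tm shift, scaled 0 neutral to 100 positive control, at about 1.3% or above, every replicate too, limit read from the data; inconclusive = no clear call, values can overlap the other calls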
Target sequence (Q9HCT0 whole entry, looked up): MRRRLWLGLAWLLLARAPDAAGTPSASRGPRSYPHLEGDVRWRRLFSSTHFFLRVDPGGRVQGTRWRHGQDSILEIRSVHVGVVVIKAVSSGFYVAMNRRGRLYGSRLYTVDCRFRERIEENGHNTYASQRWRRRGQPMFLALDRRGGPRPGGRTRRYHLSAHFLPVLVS
DENV2 CPE rescue – protects cells from dengue virus 2 cytopathic effect; actives 1.7% (n = 350,000); CPE inhibition, % at 9.99 µM; DENV2-infected cells, cytopathic effect rescue, plate reader; AID 651640; in the data active = CPE inhibition above about 20%, passing the limit was not always enough; inconclusive = no clear call, values can overlap the other calls; tested in BHK-21 cells;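 also: 0% = median of neutral control wells and 100% = median of positive control wells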
Xi reactivation – X-chromosome reactivation activator; activation, % at 7.58 µM; actives 0.055% (n = 360,000); XiGFP mouse fibroblasts, % GFP-positive cells imaging, 3 d; cells co-treated with 5-aza-dC sensitizer; scaled so ellipticine positive control = 100%;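 active = mean normalized replicate activation at least 10% and every replicate at or above 10%; inconclusive = only one of the two criteria met; inactive = mean below 10% and not all replicates reach 10%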;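 also: 0% = median of on-plate neutral control wells and 100% = ellipticine 6 µM median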
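material = 68-5-11 XiGFP fibroblast line | medium = DMEM plus 5-aza-dC sensitizer | schedule = 3 days compound exposure | benchmarks = positive control ellipticine, 6 µM final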
SIRT5 inh – blocks human SIRT5 desuccinylation of peptide; Purified SirT5, succinyl-peptide AMC, trypsin-coupled fluorescence; actives 1.1% (n = 330,000); AID 652115; inhibition, % at 15 µM; in the data active = inhibition above about 15%; inconclusive = no clear call, values can overlap the other calls
Target sequence (Q9NXA8 whole entry, looked up): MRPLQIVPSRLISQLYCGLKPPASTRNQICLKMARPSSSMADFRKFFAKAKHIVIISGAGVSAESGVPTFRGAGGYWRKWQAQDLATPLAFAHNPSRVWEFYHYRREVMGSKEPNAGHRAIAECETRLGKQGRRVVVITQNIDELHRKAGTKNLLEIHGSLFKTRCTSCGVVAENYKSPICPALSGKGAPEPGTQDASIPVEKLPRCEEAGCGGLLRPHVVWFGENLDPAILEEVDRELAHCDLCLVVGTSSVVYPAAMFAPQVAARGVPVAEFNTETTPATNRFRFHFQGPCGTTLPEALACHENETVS
ARNT-TACC3 inh – disrupts binding between human ARNT and TACC3 | Q9Y6A5 | AlphaScreen His-ARNT PAS-B/GST-TACC3 binding, luminescence; TACC3 fragment carries E629A point mutation | actives 0.66% (n = 390,000) | inhibition, % at 9.99 µM;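 active = mean inhibition of replicates at least 50% and at least half of replicates each reaching 50%; inconclusive = half or more replicates reach 50% but mean below 50%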;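 also: 0% = complete ARNT plus TACC3 wells and 100% = ARNT alone without TACC3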
* = called active by the depositor; ? = inconclusive; · = no result shown; ! = a repeat was not active. This is a sample that favours compounds with a hit; in the whole collection about 3.8% have one here.

SMILES	FN deposit inh	FGF22 binding	DENV2 CPE rescue	Xi reactivation	SIRT5 inh	ARNT-TACC3 inh
O=C(NCc1cccs1)c1ccccc1	1	·	·	·	·	-9
C/C(=N/NC(=O)c1ccco1)c1cccc(NC(=O)c2ccc(C)s2)c1	2	1.5*	12	0	0	0
CCCC#Cc1ccc([C@H]2[C@@H](CO)N3C(=O)CN(C(=O)c4ccccc4)C[C@H]23)cc1	·	·	3	0	-1	·
COc1ccc(CNC(=O)C[C@H]2CC[C@H]3[C@@H](COc4ccc(NC(=O)C5CC5)cc4C(=O)N3C)O2)cc1	-5	0	1	0	-1	-3
CCOC(=O)C1CCN(CC(C)(C)NS(=O)(=O)c2ccc(C)cc2)CC1	3	0	-2	0	-2	·
COCC#Cc1ccc2c(c1)O[C@H](CN(C)Cc1ccccc1)[C@@H](C)CN([C@H](C)CO)S2(=O)=O	·	0	28*	0	1	3
C/C(=N/Nc1ncc(Br)cn1)c1ccc(Br)cc1	-2	0	-3	0	-1	0
CN(C)CC(=O)N1[C@H](CO)[C@@H](c2ccccc2)C12CN(C(=O)c1ccccc1)C2	·	0	81*	0	-3	·
CCC(=O)N1[C@@H](CO)[C@H](c2ccc(C3=CCCC3)cc2)[C@@H]1CNC(=O)CN(C)C	0	·	5	0	·	3
Cc1cc(NC(=O)COc2cccc(C)c2C)no1	-6	0	15	0	-2	2
CCCC#Cc1cnc2c(c1)C(=O)N([C@H](C)CO)C[C@H](C)[C@@H](CN(C)C(=O)C1CCC1)O2	·	0	5	0	-3	-3
CN(C)C(=O)c1cc2c(c(-c3cccc(C4=CCCCC4)c3)n1)[C@H](CCO)N(S(C)(=O)=O)C2	7	0	-3	0	-1	1
N#C[C@H]1N[C@H](CO)[C@H]1c1ccc(C#Cc2ccc(F)cc2)cc1	6	0	55*	0	0	-42
O=C(c1cccnc1)N1CC2(C1)[C@H](c1ccccc1)[C@@H](CO)N2CC1CC1	·	0	10	6	-1	·
C[C@@H]1CCCCO[C@H](CN(C)Cc2ccncc2)[C@H](C)CN([C@H](C)CO)C(=O)c2cc(NS(=O)(=O)c3ccc(F)cc3)ccc2O1	-3	0	-1	0	5	-7
Fc1ccc(-c2nc3c(-c4ccc(F)cc4)cnn3cc2CCN2CCOCC2)cc1	-3	43*	6	0	3	4
CO[C@@H]1CN(C)C(=O)c2cc(NC(=O)c3ccccc3F)ccc2OC[C@@H](C)N(CC2CCOCC2)C[C@H]1C	8	-1	-2	0	-9	-7
COc1ccc(OC)c(NC(=O)COC(=O)C2CCC2)c1	0	0	?	0	-1	-2
Cc1ccc(C(=O)N2CCN(C(=O)c3ccc(C)cc3)C2)cc1	-3	43*	0	0	-5	2
CCOc1[nH]n(-c2ccccc2)c(=O)c1C=Nc1ccc(C)cc1	·	0	-2	0	18*	-11
CNC[C@@H]1Oc2c(NS(=O)(=O)c3ccc(F)cc3)cccc2C(=O)N([C@H](C)CO)C[C@H]1C	·	0	21*	0	3	5
C/C(=N\OCc1ccc(C#N)cc1)c1ccc(S(=O)(=O)N(C)C)cc1	6	0	-4	0	-2	-4
CCc1ccc(-c2nc(CSCC(=O)N3CCN(c4ncccn4)CC3)c(C)o2)cc1	4	0	87*	0	4	-8
C[C@H]1CCCCO[C@@H](CN(C)C(=O)Nc2ccccc2)[C@@H](C)CN([C@@H](C)CO)C(=O)c2cc(N(C)C)ccc2O1	·	-2	1	0	-1	1
COCC(=O)N1CC2(C1)[C@@H](c1ccc(-c3cccc(F)c3)cc1)[C@H](CO)N2C(=O)COC	·	0	-11	1	-2	·
SMILES	FN deposit inh	FGF22 binding	DENV2 CPE rescue	Xi reactivation	SIRT5 inh	ARNT-TACC3 inh
COc1ccc(CN(C)C[C@H]2OCCCC[C@H](C)Oc3ccc(NC(=O)Cc4ccccc4)cc3C(=O)N([C@H](C)CO)C[C@H]2C)cc1	·	0	8	0	·	2
Cc1cccc(NC(=S)N2CCCCCC2)c1C	5	0	55*	0	-1	1
Cc1ccc([N+](=O)[O-])cc1NC(=O)/C=C/C(=O)O	-7	0	7	0	·	-9
FC(F)(F)c1cnc(C(c2ccccc2)c2ncn[nH]2)c(Cl)c1 (configuration not stated)	1	43*	-12	0	-12	0
O=C(Nc1cc(Br)c(O)c(Br)c1)c1cccc(NC(=O)c2ccco2)c1	2	0	2	0	2	8
CN1CCN(CC(=O)Nc2nc3ccccc3s2)CC1	-4	0	7	0	21*	0
Cc1nc(SCCOc2ccccc2)[nH]c(=O)c1Cc1ccccc1	2	43*	-4	0	-7	-2
Clc1ccc2ccc3cccnc3c2n1	10	0	-7	0	-3	15
O=C(/C(=C/O)N=Nc1cccc(C(F)(F)F)c1)c1ccccc1	·	43*	-3	0	3	7
COc1ccc(N2CCN(Cc3nc4c(c(=O)[nH]c(=O)n4C)n3CCCc3ccccc3)CC2)cc1	·	·	·	·	·	8
Cc1ccccc1-c1ccc([C@@H]2[C@@H](CO)N3CCCCN(C(=O)c4cccnc4)C[C@H]23)cc1	·	0	49*	0	0	-9
Cc1nc(CCNC(=O)CC2C(=O)NCCN2CC(C)C)nc2c1CCC2 (configuration not stated)	-4	0	44*	0	0	1
CC(C)(C)OC(=O)N1CCC(NC(=O)c2nc[nH]c2C(=O)NC2CCN(C(=O)OC(C)(C)C)CC2)CC1	-3	0	-7	0	-8	7
COc1cccc(CNC[C@H]2O[C@@H](n3cnc(C(N)=O)n3)[C@H](O)[C@@H]2O)c1OCc1ccc(F)cc1Cl	-2	0	-4	0	·	-4
CCN1CCN(C(=O)C(C)Nc2ccc(OC)cc2OC)CC1 (configuration not stated)	-2	0	·	2	15*	42*
CNC[C@@H]1Oc2c(cccc2N(C)C)C(=O)N(C)C[C@@H]1C	3	·	·	0	·	·
